pIC50: −log10 of the molar value. The source made the active and inactive calls. No cut-off for these calls is given here.
Tests used:
[1] = system: Escherichia coli; assay: Inhibition of transglycosylase activity of Escherichia coli PBP1b assessed as remaining activity at 500 uM incubated for 30 mins by continous fluorescence assay
Method in brief: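 Continuous fluorescence TG assay at 30 °C with purified E. coli PBP1b (100 nM) and dansyl-lipid II (10 µM) plus 1 U muramidase (Cellosyl). Fluorescence (ex 355/em 536 nm) read for 30 min. Relative activity measured with compound at 500 µM.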

[2] = Inhibition of transglycosylase activity of Escherichia coli PBP1b incubated for 30 mins by continous fluorescence assay
[3] = system: Staphylococcus aureus; assay: Antibacterial activity against methicillin-resistant Staphylococcus aureus ATCC 43300 assessed as no visual turbidity by broth microdilution method; format: functional
Method in brief: (§1)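 Mueller-Hinton broth microdilution per EUCAST/CLSI, 200 µL final volume. Compounds taken from 10 mg/mL DMSO stocks and diluted 20-fold in broth just before use. Inoculum was colonies from overnight plates, adjusted to 0.5 McFarland (about 1.10^8 CFU/mL) in 0.085% NaCl, then diluted 100-fold in broth. MIC was the lowest dilution with no visible turbidity.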

[4] = system: Escherichia coli; assay: Antibacterial activity against Escherichia coli ATCC 8739 assessed as no visual turbidity by broth microdilution method; format: functional
Method in brief: (§2)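 Broth microdilution in Mueller-Hinton broth following the EUCAST/CLSI procedure. Compounds were made as 10 mg/mL DMSO stocks, diluted 20-fold in broth just before use. Inoculum: colonies suspended to 0.5 McFarland (~1×10^8 CFU/mL) in 0.085% NaCl, then diluted 100-fold in broth. MIC is the lowest dilution with no visible turbidity.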

[5] = system: Enterococcus faecium; assay: Antibacterial activity against Enterococcus faecium ATCC 19434 assessed as no visual turbidity by broth microdilution method; format: functional; method in brief: as §2
[6] = system: Staphylococcus aureus; assay: Antibacterial activity against Staphylococcus aureus ATCC 25923 assessed as no visual turbidity by broth microdilution method; format: functional; method in brief: as §1
[7] = system: HEK293; assay: Cytotoxicity against HEK293 cells assessed as reduction in cell viability at 8 ug/ml after 24 hrs by MTS assay; format: cell-based; conditions: human, hek293, 24 h
Method in brief: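 HEK293 cells grown in DMEM with 10% FBS, 2 mM glutamine and penicillin/streptomycin at 37 °C, 5% CO2. Cells seeded at 2×10^4 per well and allowed to adhere 24 h. Compound added at 8 µg/mL final from an 8 mg/mL DMSO stock, with vehicle controls, in triplicate for 24 h. Metabolic activity read by MTS (CellTiter 96 AQueous One).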

[8] = Inhibition of Staphylococcus aureus mtgA after 30 mins by continous fluorescence assay
[9] = Inhibition of Thermotoga maritima PBP1A transglycosylase activity after 30 mins by continous fluorescence assay
[10] = target: T1, Penicillin-binding protein 2 (Staphylococcus aureus, UniProt Q53729); assay: Inhibition of Staphylococcus aureus PBP2 transglycosylase activity after 30 mins by continous fluorescence assay
T1 sequence (Q53729 whole entry): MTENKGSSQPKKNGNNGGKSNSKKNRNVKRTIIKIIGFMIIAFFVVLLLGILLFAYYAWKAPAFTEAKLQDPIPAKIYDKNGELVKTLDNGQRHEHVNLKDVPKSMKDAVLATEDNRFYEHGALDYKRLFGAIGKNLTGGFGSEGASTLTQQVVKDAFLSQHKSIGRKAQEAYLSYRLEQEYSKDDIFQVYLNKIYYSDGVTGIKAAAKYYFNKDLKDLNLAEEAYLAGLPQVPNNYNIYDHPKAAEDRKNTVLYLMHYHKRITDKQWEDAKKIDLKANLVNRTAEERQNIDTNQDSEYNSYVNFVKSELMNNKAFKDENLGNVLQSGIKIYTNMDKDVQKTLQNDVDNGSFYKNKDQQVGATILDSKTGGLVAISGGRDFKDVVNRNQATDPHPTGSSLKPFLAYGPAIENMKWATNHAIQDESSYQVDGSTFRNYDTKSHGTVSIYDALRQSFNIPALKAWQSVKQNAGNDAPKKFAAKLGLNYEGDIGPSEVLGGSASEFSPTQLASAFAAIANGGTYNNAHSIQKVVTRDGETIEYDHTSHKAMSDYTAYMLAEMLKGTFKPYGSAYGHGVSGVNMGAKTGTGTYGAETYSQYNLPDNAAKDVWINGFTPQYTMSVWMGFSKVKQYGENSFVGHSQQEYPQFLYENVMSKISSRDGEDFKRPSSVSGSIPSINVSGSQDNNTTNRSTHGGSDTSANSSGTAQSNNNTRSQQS

[11] = Inhibition of Enterococcus hirae PBP2 transglycosylase activity after 30 mins by continous fluorescence assay
[12] = Binding affinity to lipid2 in carboxyfluorescein loaded DOPC large unilamellar vesicle assessed as inhibition of nisin-induced carboxyfluorescein leakage at 1.5 uM preincubated for 2 mins followed by nisin addition measured after 50 secs
Method in brief: (§3)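 DOPC LUVs (200-nm extrusion) containing 0.1 mol% lipid II and loaded with 50 mM CF, used at 20 µM lipid in 10 mM Tris, 150 mM NaCl, pH 7.5. Compound (from 1 mM DMSO stock) preincubated 2 min, then 20 nM nisin added. Leakage read at ex 492/em 516 nm and normalized to Triton X-100 total release. Residual nisin activity at 50 s is expressed relative to a no-compound control; run in triplicate.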

[13] = Binding affinity to lipid2 in carboxyfluorescein loaded DOPC large unilamellar vesicle assessed as inhibition of nisin-induced carboxyfluorescein leakage at 3 uM preincubated for 2 mins followed by nisin addition measured after 50 secs; method in brief: as §3

| Structure (SMILES) | Activity [1] | pIC50 [2] | MIC [3] | MIC [4] | MIC [5] | MIC ([6]; read-out: MIC) | further results |
| --- | --- | --- | --- | --- | --- | --- | --- |
| CSc1ccc2c(c1)c(CCN)c(C)n2Cc1ccc(Cl)c(Cl)c1 [listing 1 of 3 here] | 1% |  |  |  |  |  |  |
| COc1ccc(Cn2cc(CCN)c3ccccc32)cc1 | 80% |  |  |  |  |  |  |
| COc1cccc(Cn2cc(CCN)c3ccccc32)c1 | 86% |  |  |  |  |  |  |
| COc1cccc(Cn2cc(CCNC(=N)N)c3ccccc32)c1 | 55% | < 3.60 | 146 µM | 73 µM | 293 µM | 73 µM |  |
| N#Cc1cccc(Cn2cc(CCNC(=N)N)c3ccccc32)c1 | 79% |  |  |  |  |  |  |
| Cl.N=C(N)NCCc1cn(Cc2ccc(F)c(F)c2)c2ccccc12 | 10% | 4.01 | 88 µM | 44 µM | 88 µM | 44 µM | Activity [7]: Non-toxic |
| NCCc1cn(Cc2ccccc2)c2ccccc12 | 93% |  |  |  |  |  |  |
| COc1ccc2c(c1)c(CCN)cn2Cc1ccc(Cl)c(Cl)c1.Cl | 24% | 3.71 | 83 µM | 166 µM | 83 µM | 83 µM | Activity [7]: Toxic |
| NCCc1cn(Cc2ccc(F)cc2)c2ccccc12 | 97% |  |  |  |  |  |  |
| N=C(N)NCCc1cn(Cc2cccc(Cl)c2)c2ccccc12 | 15% | 3.78 | 145 µM | 145 µM | 73 µM | 145 µM |  |
| CSc1ccc2c(c1)c(CCN)c(C)n2Cc1ccc(Cl)c(Cl)c1 [listing 2 of 3 here] |  | 4.54 | 9.6 µM | 616 µM | 76 µM |  | pIC50 [8]: 4.57; pIC50 [9]: 4.25; pIC50 [10]: 4.68; pIC50 [11]: 4.48; Activity [7]: Toxic; MIC [6]: 16 µg/mL |
| N=C(N)NCCc1cn(Cc2ccc(F)cc2)c2ccccc12 | 42% | < 3.60 | 369 µM | 184 µM | 184 µM | 92 µM |  |
| COc1ccc2c(c1)c(CCN)c(C)n2Cc1ccc(F)c(F)c1 | 28% | < 3.60 | 174 µM | 174 µM | 174 µM | 174 µM |  |
| N#Cc1cccc(Cn2cc(CCN)c3ccccc32)c1 | 94% |  |  |  |  |  |  |
| Cl.N=C(N)NCCc1cn(Cc2ccc(Cl)c(Cl)c2)c2ccccc12 | 1% | 4.29 | 20 µM | 40 µM | 10 µM | 20 µM | Activity [7]: Non-toxic |
| COc1ccc2c(c1)c(CCN)c(C)n2Cc1ccc(C#N)cc1 | 118% |  |  |  |  |  |  |

| Structure (SMILES) | Activity [1] | pIC50 [2] | MIC [3] | MIC [4] | MIC [5] | MIC ([6]; read-out: MIC) | further results |
| --- | --- | --- | --- | --- | --- | --- | --- |
| CSc1ccc2c(c1)c(CCN)c(C)n2Cc1ccccc1 | 31% | < 3.60 | 184 µM | 369 µM | 92 µM | 92 µM |  |
| COc1ccccc1Cn1cc(CCN)c2ccccc21 | 96% |  |  |  |  |  |  |
| COc1ccc2c(c1)c(CCN)c(C)n2Cc1ccccc1 | 75% |  |  |  |  |  |  |
| NCCc1cn(Cc2ccc(F)c(F)c2)c2ccccc12 | 62% | < 3.60 | 397 µM | 198 µM | 198 µM | 198 µM |  |
| NCCc1cn(Cc2cccc(Cl)c2)c2ccccc12 | 54% | < 3.60 | 100 µM | 100 µM | 100 µM | 100 µM |  |
| COc1ccc2c(c1)c(CCNC(=N)N)cn2Cc1ccc(F)c(F)c1 | 28% | < 3.60 | 162 µM | 81 µM | 324 µM | 81 µM |  |
| COc1ccc2c(c1)c(CCNC(=N)N)cn2Cc1ccc(Cl)c(Cl)c1.Cl | 9% | 4.30 | 19 µM | 37 µM | 19 µM | 19 µM | Activity [7]: Non-toxic; Activity [12]: Active |
| N=C(N)NCCc1cn(Cc2ccccc2)c2ccccc12 | 73% |  |  |  |  |  |  |
| COc1ccc2c(c1)c(CCN)c(C)n2Cc1ccc(Cl)c(Cl)c1.Cl | 5% | 3.98 | 40 µM | 20 µM | 20 µM | 20 µM | Activity [7]: Toxic |
| COc1ccc2c(c1)c(CCNC(=N)N)c(C)n2Cc1ccc(Cl)c(Cl)c1.Cl | 4% | 4.41 | 9.1 µM | 72 µM | 9.1 µM | 9.1 µM | inhibition [13]: > 90%; Activity [7]: Non-toxic; Activity [12]: Active |
| COc1ccccc1Cn1cc(CCNC(=N)N)c2ccccc21 | 29% | < 3.60 | 89 µM | > 356 µM | 44 µM | 89 µM |  |
| Cl.NCCc1cn(Cc2ccc(Cl)c(Cl)c2)c2ccccc12 | 15% | 3.99 | 45 µM | 45 µM | 11 µM | 45 µM | Activity [7]: Toxic |
| CSc1ccc2c(c1)c(CCN)c(C)n2Cc1ccc(Cl)c(Cl)c1 [listing 3 of 3 here] |  | 4.68 |  |  |  |  |  |
| COc1ccc2c(c1)c(CCN)cn2Cc1ccc(F)c(F)c1 | 88% |  |  |  |  |  |  |
| COc1ccc2c(c1)c(CCN)cn2Cc1ccc(C#N)cc1 | 105% |  |  |  |  |  |  |
| COc1ccc(Cn2cc(CCNC(=N)N)c3ccccc32)cc1 | 67% |  |  |  |  |  |  |

Source: ChEMBL document CHEMBL3745642, “Structure-Activity Relationships of Novel Tryptamine-Based Inhibitors of Bacterial Transglycosylase” (J Med Chem, 2015)
